Test results: BindingDB's records for doi:10.1021/jm100027p (Emory University, 2010)

Assays:
[1] = molecular target: Glutamate receptor ionotropic, NMDA 1/2A (Rattus norvegicus, UniProt Q00959+P35439); assay: Antagonist activity at rat recombinant NR1-NR2A receptor expressed in Xenopus oocytes at holding potential of -40mV by two-electrode voltage-clamp electrophysiology
How it was run: (§1)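 Oocytes expressing rat NR1-1a with NR2A, NR2B, NR2C or NR2D, clamped at −40 mV in Ba2+/HEPES recording solution pH 7.4, 23°C. Current evoked by 100 μM glutamate plus 30 μM glycine. Final DMSO 0.05-0.5%, 5-7 inhibitor concentrations, ≥4 oocytes each. IC50 from Hill fit of normalized mean composite data. […] Some NR2A oocytes given BAPTA-AM or K-BAPTA.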

[2] = molecular target: Glutamate receptor ionotropic, NMDA 1/2B (Rattus norvegicus, UniProt Q00960+P35439); assay: Antagonist activity at rat recombinant NR1-NR2B receptor expressed in Xenopus oocytes at holding potential of -40mV by two-electrode voltage-clamp electrophysiology
How it was run: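 Oocytes expressed rat NR1-1a/NR2B and were held at −40 mV, 23°C, pH 7.4 HEPES-buffered saline. Currents were activated by 100 μM glutamate plus 30 μM glycine. 5-7 inhibitor concentrations were tested, ≥4 oocytes each, normalized to control. IC50 came from Hill fits, minimum fixed at 0 unless indicated. Responses >75% of control at 100 μM were reported as >300 μM.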

[3] = molecular target: Glutamate receptor ionotropic, NMDA 1/2C (Rattus norvegicus, UniProt Q00961+P35439); assay: Antagonist activity at rat recombinant NR1-NR2C receptor expressed in Xenopus oocytes at holding potential of -40mV by two-electrode voltage-clamp electrophysiology; how it was run: as §1
Glutamate receptor 1 = Glutamate receptor 1 (Rattus norvegicus, UniProt P19490); assay: Antagonist activity at rat recombinant GLuR1 expressed in Xenopus oocytes assessed as inhibition of glutamate-induced current by two-electrode voltage-clamp electrophysiology
How it was run: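 Two-electrode voltage clamp at −40 mV on Xenopus oocytes expressing rat GluR1, perfused with 90 NaCl, 1.0 KCl, 0.5 BaCl2, 0.005 EDTA, 10 HEPES (mM), pH 7.4, 23°C; activated by 100 μM glutamate. From 20 mM DMSO stocks, 5-7 concentrations, ≥4 oocytes each. Hill fit to mean composite curves normalized to control, minimum usually fixed at 0. Response >75% at 100 μM reported as >300 μM.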

Chain of Glutamate receptor ionotropic, NMDA 1/2C (Q00961 whole entry, other chains not shown): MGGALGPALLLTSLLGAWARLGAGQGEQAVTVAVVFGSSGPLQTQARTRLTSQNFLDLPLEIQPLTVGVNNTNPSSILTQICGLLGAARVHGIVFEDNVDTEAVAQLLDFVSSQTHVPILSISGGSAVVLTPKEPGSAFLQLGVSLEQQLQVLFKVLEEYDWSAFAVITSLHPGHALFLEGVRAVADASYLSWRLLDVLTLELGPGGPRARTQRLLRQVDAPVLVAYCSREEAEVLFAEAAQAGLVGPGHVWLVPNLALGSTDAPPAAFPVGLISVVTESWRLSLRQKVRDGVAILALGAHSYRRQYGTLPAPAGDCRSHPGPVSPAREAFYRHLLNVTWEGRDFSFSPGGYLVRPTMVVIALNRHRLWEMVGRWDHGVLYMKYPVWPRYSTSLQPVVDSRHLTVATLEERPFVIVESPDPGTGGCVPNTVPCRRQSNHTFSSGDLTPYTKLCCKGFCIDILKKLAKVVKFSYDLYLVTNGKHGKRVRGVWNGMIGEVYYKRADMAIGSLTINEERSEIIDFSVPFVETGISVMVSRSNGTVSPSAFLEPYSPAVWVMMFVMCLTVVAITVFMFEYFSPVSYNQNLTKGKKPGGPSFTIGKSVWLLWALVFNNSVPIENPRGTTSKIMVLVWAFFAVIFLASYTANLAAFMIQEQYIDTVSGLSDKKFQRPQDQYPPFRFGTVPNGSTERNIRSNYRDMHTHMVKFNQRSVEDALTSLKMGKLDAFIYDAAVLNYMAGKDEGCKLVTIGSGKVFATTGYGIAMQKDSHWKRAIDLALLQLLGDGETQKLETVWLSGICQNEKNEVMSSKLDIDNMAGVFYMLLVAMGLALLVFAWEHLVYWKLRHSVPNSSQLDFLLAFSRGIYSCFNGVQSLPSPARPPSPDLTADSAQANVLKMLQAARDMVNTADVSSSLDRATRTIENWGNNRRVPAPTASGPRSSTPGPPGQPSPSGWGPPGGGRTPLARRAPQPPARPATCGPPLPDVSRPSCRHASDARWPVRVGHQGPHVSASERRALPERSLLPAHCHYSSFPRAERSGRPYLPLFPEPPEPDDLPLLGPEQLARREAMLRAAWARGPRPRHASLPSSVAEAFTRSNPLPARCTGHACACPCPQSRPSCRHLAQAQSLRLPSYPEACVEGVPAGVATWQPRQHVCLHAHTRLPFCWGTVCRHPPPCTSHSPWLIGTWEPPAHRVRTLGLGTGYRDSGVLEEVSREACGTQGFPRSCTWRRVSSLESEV
Chain of Glutamate receptor ionotropic, NMDA 1/2A (Q00959 whole entry, other chains not shown): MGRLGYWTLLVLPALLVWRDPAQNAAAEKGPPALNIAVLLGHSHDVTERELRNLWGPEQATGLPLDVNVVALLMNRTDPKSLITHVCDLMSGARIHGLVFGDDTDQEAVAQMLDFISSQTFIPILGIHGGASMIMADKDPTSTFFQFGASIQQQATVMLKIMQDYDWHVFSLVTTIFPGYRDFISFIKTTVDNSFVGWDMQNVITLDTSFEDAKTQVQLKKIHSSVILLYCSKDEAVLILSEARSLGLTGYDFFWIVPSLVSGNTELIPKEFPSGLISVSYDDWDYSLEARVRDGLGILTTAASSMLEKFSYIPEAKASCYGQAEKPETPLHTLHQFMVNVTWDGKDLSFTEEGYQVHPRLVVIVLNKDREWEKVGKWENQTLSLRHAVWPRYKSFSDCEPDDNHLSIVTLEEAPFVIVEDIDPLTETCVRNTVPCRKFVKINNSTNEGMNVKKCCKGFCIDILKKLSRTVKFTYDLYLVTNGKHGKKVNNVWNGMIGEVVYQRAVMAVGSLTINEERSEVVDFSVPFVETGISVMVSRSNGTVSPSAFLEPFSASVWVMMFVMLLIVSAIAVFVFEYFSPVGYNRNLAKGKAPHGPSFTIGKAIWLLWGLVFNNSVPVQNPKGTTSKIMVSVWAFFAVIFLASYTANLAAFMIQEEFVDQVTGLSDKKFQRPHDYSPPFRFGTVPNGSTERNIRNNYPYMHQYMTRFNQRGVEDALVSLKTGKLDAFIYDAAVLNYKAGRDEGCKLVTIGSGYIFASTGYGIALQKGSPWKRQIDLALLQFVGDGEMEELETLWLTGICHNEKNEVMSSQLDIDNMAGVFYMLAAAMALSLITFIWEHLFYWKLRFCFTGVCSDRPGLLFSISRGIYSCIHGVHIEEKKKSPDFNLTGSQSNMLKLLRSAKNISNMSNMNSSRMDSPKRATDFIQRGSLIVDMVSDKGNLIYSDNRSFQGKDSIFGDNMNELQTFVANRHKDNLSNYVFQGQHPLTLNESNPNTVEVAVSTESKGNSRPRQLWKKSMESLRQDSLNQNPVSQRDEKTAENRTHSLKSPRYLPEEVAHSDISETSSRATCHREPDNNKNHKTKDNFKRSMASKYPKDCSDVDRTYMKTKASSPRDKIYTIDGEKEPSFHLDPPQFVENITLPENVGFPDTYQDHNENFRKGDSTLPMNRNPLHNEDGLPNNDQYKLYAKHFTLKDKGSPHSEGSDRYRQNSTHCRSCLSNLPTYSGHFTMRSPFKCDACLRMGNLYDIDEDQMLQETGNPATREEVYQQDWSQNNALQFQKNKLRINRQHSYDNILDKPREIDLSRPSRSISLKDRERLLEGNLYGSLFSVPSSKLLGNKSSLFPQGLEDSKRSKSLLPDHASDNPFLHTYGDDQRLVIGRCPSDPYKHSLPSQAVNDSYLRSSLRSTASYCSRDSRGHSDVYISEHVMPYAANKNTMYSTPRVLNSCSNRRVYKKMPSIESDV
Chain of Glutamate receptor 1 (P19490 whole entry, the tested form may be a part): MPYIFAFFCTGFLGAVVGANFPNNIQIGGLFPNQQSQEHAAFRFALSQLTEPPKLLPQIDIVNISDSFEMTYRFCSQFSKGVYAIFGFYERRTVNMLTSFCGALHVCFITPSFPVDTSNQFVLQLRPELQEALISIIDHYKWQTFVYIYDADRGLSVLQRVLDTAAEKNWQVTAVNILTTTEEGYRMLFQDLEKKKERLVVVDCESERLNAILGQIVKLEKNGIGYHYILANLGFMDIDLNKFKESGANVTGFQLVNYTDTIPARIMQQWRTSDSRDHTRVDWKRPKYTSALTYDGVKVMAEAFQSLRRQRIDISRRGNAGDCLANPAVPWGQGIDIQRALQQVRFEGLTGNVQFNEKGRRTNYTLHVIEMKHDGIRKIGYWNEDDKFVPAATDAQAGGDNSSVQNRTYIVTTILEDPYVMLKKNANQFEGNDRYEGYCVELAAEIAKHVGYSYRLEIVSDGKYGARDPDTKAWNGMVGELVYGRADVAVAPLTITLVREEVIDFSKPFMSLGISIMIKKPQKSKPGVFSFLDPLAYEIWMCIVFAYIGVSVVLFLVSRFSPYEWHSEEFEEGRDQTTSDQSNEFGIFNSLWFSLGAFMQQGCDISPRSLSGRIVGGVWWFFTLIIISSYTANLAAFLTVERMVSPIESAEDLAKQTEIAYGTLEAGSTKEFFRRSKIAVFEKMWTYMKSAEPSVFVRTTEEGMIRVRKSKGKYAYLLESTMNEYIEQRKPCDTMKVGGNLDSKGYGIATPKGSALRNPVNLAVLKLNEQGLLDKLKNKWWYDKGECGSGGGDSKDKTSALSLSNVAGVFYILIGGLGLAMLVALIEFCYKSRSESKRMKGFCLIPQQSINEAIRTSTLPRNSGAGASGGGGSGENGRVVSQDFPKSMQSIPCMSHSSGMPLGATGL
Chain of Glutamate receptor ionotropic, NMDA 1/2B (Q00960 whole entry, other chains not shown): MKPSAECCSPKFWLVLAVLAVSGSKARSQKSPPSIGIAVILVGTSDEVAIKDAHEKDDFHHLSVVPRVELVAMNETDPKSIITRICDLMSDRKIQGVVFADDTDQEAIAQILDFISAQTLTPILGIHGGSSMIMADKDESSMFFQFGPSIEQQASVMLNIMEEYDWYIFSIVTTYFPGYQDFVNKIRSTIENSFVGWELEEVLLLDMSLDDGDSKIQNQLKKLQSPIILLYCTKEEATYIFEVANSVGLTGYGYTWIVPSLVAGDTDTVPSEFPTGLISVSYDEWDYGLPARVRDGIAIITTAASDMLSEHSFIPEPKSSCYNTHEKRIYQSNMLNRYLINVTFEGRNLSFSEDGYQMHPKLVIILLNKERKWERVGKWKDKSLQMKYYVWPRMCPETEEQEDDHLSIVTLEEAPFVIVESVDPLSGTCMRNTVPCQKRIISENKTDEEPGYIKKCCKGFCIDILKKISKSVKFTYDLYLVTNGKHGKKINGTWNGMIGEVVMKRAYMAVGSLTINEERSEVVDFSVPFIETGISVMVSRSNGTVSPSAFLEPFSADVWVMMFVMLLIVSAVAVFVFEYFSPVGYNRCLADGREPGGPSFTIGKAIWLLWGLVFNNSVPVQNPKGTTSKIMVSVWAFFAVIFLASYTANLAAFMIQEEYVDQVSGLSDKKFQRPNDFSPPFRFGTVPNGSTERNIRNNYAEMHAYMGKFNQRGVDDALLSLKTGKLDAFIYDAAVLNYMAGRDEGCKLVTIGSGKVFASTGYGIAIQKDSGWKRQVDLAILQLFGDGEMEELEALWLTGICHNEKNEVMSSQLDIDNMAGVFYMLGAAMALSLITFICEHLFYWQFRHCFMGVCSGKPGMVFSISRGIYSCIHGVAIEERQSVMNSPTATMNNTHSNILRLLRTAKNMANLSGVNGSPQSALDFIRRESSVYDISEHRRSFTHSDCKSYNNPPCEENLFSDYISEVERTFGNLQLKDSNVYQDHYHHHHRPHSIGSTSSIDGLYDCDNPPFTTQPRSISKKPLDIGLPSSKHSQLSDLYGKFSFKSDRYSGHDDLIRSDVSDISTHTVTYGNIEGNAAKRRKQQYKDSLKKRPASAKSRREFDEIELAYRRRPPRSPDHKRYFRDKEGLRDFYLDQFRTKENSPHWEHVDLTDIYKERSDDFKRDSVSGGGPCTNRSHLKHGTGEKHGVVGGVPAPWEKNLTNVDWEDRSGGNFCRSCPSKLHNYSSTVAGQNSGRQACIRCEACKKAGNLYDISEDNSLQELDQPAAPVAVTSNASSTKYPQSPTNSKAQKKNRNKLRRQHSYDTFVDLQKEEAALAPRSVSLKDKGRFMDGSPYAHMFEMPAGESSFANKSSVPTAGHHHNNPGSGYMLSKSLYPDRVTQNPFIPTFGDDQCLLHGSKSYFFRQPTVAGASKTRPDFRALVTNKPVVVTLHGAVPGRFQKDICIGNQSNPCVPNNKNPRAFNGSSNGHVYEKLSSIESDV

IC50 [1]: 16 µM | IC50 [2]: 13 µM | IC50 [3]: 2 µM | IC50 (Glutamate receptor 1): 7 µM
Structure (SMILES): O=C(O)c1ccc(-n2c(/C=C/c3cccc([N+](=O)[O-])c3)nc3ccc(Cl)cc3c2=O)cc1 [(E)-4-(6-Chloro-2-(3-nitrostyryl)-4-oxoquinazolin-3(4H)-yl)-benzoic Acid]
